Screening data deposited in PubChem by The Scripps Research Institute Molecular Screening Center.
Rows were chosen to be rich in hits. Some 4.6% of all compounds tested hit in one or more screens of this group.
TAAR1 agonist: human TAAR1 agonism. Q96RJ0. CHO RD-HGA16 TAAR1, Fluo-8 calcium fluorescence; vehicle wells 0%, saturating PEA agonist 100%. activation, % at 3 µM. 360,000 compounds, 0.99% hits. AID 624467;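 active means activation above the mean activation of all test compounds in the run plus 3 SD, cut at about 38% in these data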
Target sequence (Q96RJ0 whole entry, looked up): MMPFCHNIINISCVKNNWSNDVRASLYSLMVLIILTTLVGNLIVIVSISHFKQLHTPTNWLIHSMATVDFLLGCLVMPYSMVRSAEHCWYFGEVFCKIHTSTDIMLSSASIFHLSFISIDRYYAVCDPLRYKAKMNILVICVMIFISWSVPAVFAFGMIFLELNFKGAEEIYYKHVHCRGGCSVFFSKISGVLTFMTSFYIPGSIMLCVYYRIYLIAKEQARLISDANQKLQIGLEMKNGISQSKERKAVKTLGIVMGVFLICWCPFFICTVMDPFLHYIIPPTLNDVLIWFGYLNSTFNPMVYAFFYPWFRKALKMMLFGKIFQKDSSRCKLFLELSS
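System: CHO-derived RD-HGA16 cells with stable Gα16 and human TAAR1 / Times: 17-24 h plating, Fluo-8 75 min 37 °C, 30 min RT / Technique: calcium-sensitive Fluo-8 signal, excitation 470-495, emission 515-575 nm / Measure: % activation relative to PEA EC100 response / Benchmarks: DMSO and PEA EC100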
CHO parental Ca: signal in parental CHO cells, OX1R antagonist counter-screen | 330,000 compounds, 0.63% hits | parental CHO-K1, ATP-induced calcium, Fluo-8 fluorescence | inhibition, % at 5.6 µM;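 active means inhibition above that plate's mean sample inhibition plus 3 SD, cut at about 26% in these data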;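 further: 0% = ATP-challenged DMSO wells and 100% = DMSO wells without ATP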
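Assay system – parental CHO cells · Reagent – ATP stimulus · Detection – intracellular calcium via Fluo-8 no-wash fluorescent dye · Evaluation – percent inhibition of ATP-evoked calcium rise, normalized to controls · Controls – ATP wells versus no-ATP DMSO wells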
TAAR1 antagonist: antagonists of human TAAR1; AID 624466; Q96RJ0; CHO RD-HGA16 TAAR1, Fluo-8 calcium fluorescence, antagonist; inhibition, % at 3 µM; 360,000 compounds, 1.5% hits;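 active means inhibition above a per-plate cutoff, the mean inhibition of test compounds on that plate plus 3 SD, cut at about 49% in these data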;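 further: 0% = DMSO plus EC80 beta-PEA response and 100% = DMSO alone without agonist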
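Material: CHO RD-HGA16 cells bearing hTAAR1; compound dosing: one-point dosing, 3 µM nominal final; schedule: dye loading 75 min at 37 °C, then 30 min room temperature; measured by: calcium fluorescence with Fluo-8; control set: vehicle and agonist controls; replication: n of 1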
OX1R antag-1: blocks the human orexin 1 receptor. O43613. OX1R-expressing cells, FRET antagonist read-out. inhibition, % at 6.6 µM. 330,000 compounds, 1.8% hits; in the data active means inhibition mostly above about 38%, no sharp cut-off; inactive means mostly below about 40%;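 further: 0% = agonist challenge alone and 100% = reference antagonist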
OX1R antag-2: blocks the human orexin 1 receptor; AID 434989; inhibition, % at 5 µM; 330,000 compounds, 0.43% hits; CHO/OX1R cells, Fluo-8 calcium fluorescence, orexin A;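 active means inhibition above its plate's threshold, mean inhibition of all tested compounds on the plate plus 3 SD, cut at about 37% in these data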;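 further: 0% = orexin A challenge wells and 100% = SB-334867-A antagonist wells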
GPR7 antag: human neuropeptides B/W receptor 1 antagonism | P48145 | GPR7-expressing cells, fluorescence antagonist assay | inhibition, % at 4.4 µM | 290,000 compounds, 1.1% hits | AID 1861; in the data active means inhibition above about 16%, passing the limit was not always enough;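 further: cells stimulated with the agonist NPW; 0% = agonist with vehicle and 100% = vehicle without agonist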
Target sequence (P48145 whole entry, looked up): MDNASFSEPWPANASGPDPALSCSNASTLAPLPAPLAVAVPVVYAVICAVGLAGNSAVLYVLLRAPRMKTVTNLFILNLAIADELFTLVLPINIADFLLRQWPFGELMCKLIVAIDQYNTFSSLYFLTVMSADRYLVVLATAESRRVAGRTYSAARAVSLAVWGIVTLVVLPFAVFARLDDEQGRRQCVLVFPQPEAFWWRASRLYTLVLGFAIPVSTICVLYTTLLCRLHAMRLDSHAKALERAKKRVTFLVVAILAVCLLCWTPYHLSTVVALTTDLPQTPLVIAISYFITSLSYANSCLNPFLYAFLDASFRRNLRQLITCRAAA
Starred values were filed as active, the others as inactive; . = not tested or not shown.

SMILES | TAAR1 agonist | CHO parental Ca | TAAR1 antagonist | OX1R antag-1 | OX1R antag-2 | GPR7 antag
CC1CC(C)CN(c2ccc([N+](=O)[O-])cc2-c2nn[nH]n2)C1 (stereo unspecified) | 7 | -4 | 7 | 51 | -16 | 5
O=S1(=O)N[C@@H](Cc2ccccc2)COc2cccc(N3CCCC3)c21 | 8 | . | 4 | . | . | .
CC(=O)c1ccc(N2CCC(c3cc(-c4ccc(Cl)cc4)n[nH]3)CC2)c([N+](=O)[O-])c1 | . | 43* | . | 28 | 15 | 1
CC1CCCN(C(=O)COC(=O)c2cc([N+](=O)[O-])ccc2N2CCOCC2)C1 (stereo unspecified) | 3 | -19 | -12 | 24 | -28 | .
CC1(C(=O)NNC(=O)c2ccc([N+](=O)[O-])cc2)CC1(Br)Br (stereo unspecified) | 0 | 3 | -12 | 30 | -15 | -12
CC(=O)N1CCN(c2nc3ccc([N+](=O)[O-])cc3s2)CC1 | 1 | 15 | -2 | 54* | 4 | -1
CCN(CC)c1ccc(/C=N/NC(=O)Nc2ccccc2)cc1 | 17 | -21 | 14 | 6 | -31 | -28
COc1ccc2oc(C(=O)OC(C)C(=O)N(C)c3ccccc3)c(C)c2c1 (stereo unspecified) | 0 | 2 | -7 | 37 | -23 | .
CCOC(=O)CN1C(=O)[C@]2(OCCC=C[C@H]2C)c2cc(OC)ccc21 | 2 | . | -20 | . | . | .
c1ccc2c(c1)OCC(CNc1ncnc3sccc13)O2 (stereo unspecified) | 8 | 68* | 30 | 52 | 24 | 17
CC1CN(C(=O)COC(=O)c2cc([N+](=O)[O-])ccc2Cl)CC(C)O1 (stereo unspecified) | 7 | -10 | -1 | 41* | -2 | -14
Cc1c(C)c2c(OCC(=O)Nc3ccc(CCO)cc3)cc3c(c2oc1=O)CCC(C)(C)O3 | 2 | 2 | 51* | 14 | -3 | 12
Cc1ccc(NC(=O)CCC(=O)N/N=C/c2ccccc2O)cc1 | 38* | 4 | -2 | 3 | -26 | 7
C/C(=N\Nc1ccc([N+](=O)[O-])cc1)c1ccc(-n2nncc2C)cc1 | 15 | -6 | 57* | 16 | -15 | 0
O=C(CSc1nnc(Cc2csc(Nc3cccc(Cl)c3)n2)o1)N1CCc2ccccc21 | 1 | -3 | 51* | 61 | 8 | 0
Nc1[nH]c(C(=O)c2ccccc2)c(-c2ccc(C(F)(F)F)cc2)c1C(=O)NCc1ccc(Cl)cc1Cl | 6 | . | -9 | . | . | .
O=C(Nc1ccccc1)Nc1ccccc1Br | -1 | 14 | 7 | 26 | -12 | -1
N=c1n(Cc2ccccc2)c2ccccc2n1Cc1ccccc1 | 12 | -9 | 2 | 19 | -7 | 15
CCOc1ccccc1N1CCN(C(=O)c2ccncc2)CC1 | 3 | -7 | 1 | 14 | -8 | -4
O=c1[nH][nH]c(=S)n1C1CCCCC1 | . | -8 | . | 7 | -3 | -3
CC(C)C(NCC(=O)Nc1ccccc1C(=O)NC1CC1)c1ccccc1 (stereo unspecified) | 7 | -12 | 15 | 43* | 16 | .
Cc1ccccc1NC(=S)NC(=O)COc1ccccc1C | -1 | -22 | 21 | 17 | -26 | -44
Nc1cc(Cl)ccc1C(=O)OCC(=O)N1CCOCC1 | 2 | 8 | -6 | 11 | -27 | -10
CCC(C)Sc1cc(-c2nc3ccc(C)cn3c2NCc2ccccc2)ccc1OC (stereo unspecified) | 4 | 97* | 72* | 54 | 73* | .
CC1COC(=O)C(NNc2ccc(Cl)c(Cl)c2)=N1 (stereo unspecified) | 24 | 6 | 5 | 1 | 1 | 19*
SMILES | TAAR1 agonist | CHO parental Ca | TAAR1 antagonist | OX1R antag-1 | OX1R antag-2 | GPR7 antag
NC(=O)c1nsc(C(=O)N(Cc2ccccc2F)C(C(=O)NCC2CCCO2)c2ccc(F)cc2)c1N (stereo unspecified) | 9 | -13 | 22 | 17 | -11 | -5
Cc1ccnc(Nc2nc(-c3c(C)nc4sccn34)cs2)c1 | 11 | -24 | -8 | 55* | -13 | -19
Cc1ccc(C(=O)NNC(=S)NC(=O)c2ccc(Cl)cc2)cc1 | 146* | 34* | 108* | 3 | 71* | 13
CCOC(=O)C1CCN(C(c2cccnc2)c2c(NC(=O)c3ccco3)sc(C)c2C)CC1 (stereo unspecified) | 23 | -8 | 26 | 8 | -35 | 27*
CCCCN(C(=O)Cn1nnc2ccccc21)C(C(=O)NCCOC)c1ccccc1 (stereo unspecified) | 2 | -13 | -14 | 18 | -36 | 19*
CCOC(=O)c1cn(Cc2ccc(Br)cc2)nn1 | 0 | -5 | -2 | 5 | -14 | -2
O=C(Nc1ncc([N+](=O)[O-])s1)c1ccc2c(c1)OCO2 | 6 | 29* | 15 | 60 | -1 | -14
O=C(NNC(=O)C1CCCC1)c1cc([N+](=O)[O-])cc([N+](=O)[O-])c1 | 10 | -3 | -31 | 38* | -3 | .
COCCNc1nc(Nc2ccccc2Cl)c2sccc2n1 | 1 | . | 30 | . | . | .
CC(=O)c1ccc(OCC(=O)Nc2ccccc2N2CCCC2)cc1 | -2 | -13 | -30 | 18 | -23 | -2
COCCCNC1=C(Cl)C(=O)c2ccccc2C1=O | 4 | -7 | -19 | 56* | -1 | -8
O=C(COc1ccccc1-c1ccccc1)Nc1ccc(S(=O)(=O)NCc2ccco2)cc1 | 9 | -3 | 61* | 47* | 20 | 5
Clc1ccc2nc3c4ccccc4cnn3c2c1 | 11 | -24 | -6 | 69* | 3 | -5
Cn1cccc1/C=C1\SC(=O)N(CC(=O)Nc2ccc(Cl)cc2)C1=O | 28 | -11 | 55* | 3 | -16 | -7
O=C(Nc1ccc(Cl)c([N+](=O)[O-])c1)C(Sc1ccccc1)c1ccccc1 (stereo unspecified) | 6 | -6 | 57* | 27 | 23 | -5
O=C(N[C@H](C(=O)N1CCC[C@H]1C(=O)NCCc1ccccc1Cl)c1ccccc1)c1ccc(Cl)cc1Cl | 29 | . | 36 | . | . | .
CC(=O)NCc1ccc(OCCCN2CCC(C(O)(c3ccccc3)c3ccccc3)CC2)cc1 | 8 | . | -1 | . | . | .
Cc1c(C(=O)N2CCc3ccccc3C2)oc2ccc(S(=O)(=O)N3CCCCCC3)cc12 | 42* | -18 | -1 | -3 | -42 | -11
NC(=O)c1c(NC(=O)c2ccc(F)cc2)sc2c1CCC2 | 0 | -21 | 11 | 51* | -4 | -14
COc1ccc(CNC(=O)Nc2nc(C(N)Cc3ccc(Cl)cc3)cs2)cc1 (stereo unspecified) | 50* | . | 66* | . | . | .
Cc1ccc(NC(=O)Nc2ccc(F)c(Cl)c2)cc1 | 8 | 69* | -4 | 38 | 8 | 29*
CCOC(=O)/C(N=Nc1c(C)n(C)n(-c2ccccc2)c1=O)=C(/O)c1ccccc1 | 6 | 2 | -13 | 52* | -14 | -11
COc1ccc2[nH]cc(CCNC(=O)COc3cc(C)cc4oc(=O)cc(C)c34)c2c1 | 6 | -27 | 39 | 25 | -18 | -12
Cc1nn(-c2cc(C(F)(F)F)ccc2Cl)c2nc(C(Cl)(Cl)Cl)[nH]c(=O)c12 | -2 | -7 | -6 | 40* | -12 | -6
CCN(CC)C(=O)C1=C(C)N(CCC2=CCCCC2)C(=O)C(CC(=O)NCc2cccs2)C1 (stereo unspecified) | 0 | . | -8 | . | . | .
